PMC2225610 (The Journal of General Physiology, 1999)
Entries after “also recorded” stand apart in the source; their conditions may differ. Read-outs that look alike come from different tables or passages of the source. One block for each compound: values may come before it.

Key:
[1] = biological target: T1, type 1 InsP3 receptor (cerebellar membranes) (Canis lupus familiaris, UniProt A0A8I3NKB2); test: InsP3 binding to cerebellar microsomes; set-up: species or system canine
Outline: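 Canine cerebellar microsomes prepared with protease inhibitors. Membranes added, incubated 8 min at 0° or 22°C, then pelleted at 40,000 g for 10 min for scintillation counting. Nonspecific binding measured with 40–160 μM unlabeled InsP3. Two-site Scatchard fit; 3–5 repeats, separate preparations.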

[2] = biological target: T1, type 1 InsP3 receptor (cerebellar membranes); conditions: ref Kaftan et al., 1997; cited from earlier work
[3] = biological target: T2, type 1 InsP3-gated Ca channel (Canis lupus familiaris, UniProt A0A8I3NKB2); test: InsP3-gated channel activity in planar lipid bilayer; assay type: biochemical, canine
T2 sequence (A0A8I3NKB2 1-2757): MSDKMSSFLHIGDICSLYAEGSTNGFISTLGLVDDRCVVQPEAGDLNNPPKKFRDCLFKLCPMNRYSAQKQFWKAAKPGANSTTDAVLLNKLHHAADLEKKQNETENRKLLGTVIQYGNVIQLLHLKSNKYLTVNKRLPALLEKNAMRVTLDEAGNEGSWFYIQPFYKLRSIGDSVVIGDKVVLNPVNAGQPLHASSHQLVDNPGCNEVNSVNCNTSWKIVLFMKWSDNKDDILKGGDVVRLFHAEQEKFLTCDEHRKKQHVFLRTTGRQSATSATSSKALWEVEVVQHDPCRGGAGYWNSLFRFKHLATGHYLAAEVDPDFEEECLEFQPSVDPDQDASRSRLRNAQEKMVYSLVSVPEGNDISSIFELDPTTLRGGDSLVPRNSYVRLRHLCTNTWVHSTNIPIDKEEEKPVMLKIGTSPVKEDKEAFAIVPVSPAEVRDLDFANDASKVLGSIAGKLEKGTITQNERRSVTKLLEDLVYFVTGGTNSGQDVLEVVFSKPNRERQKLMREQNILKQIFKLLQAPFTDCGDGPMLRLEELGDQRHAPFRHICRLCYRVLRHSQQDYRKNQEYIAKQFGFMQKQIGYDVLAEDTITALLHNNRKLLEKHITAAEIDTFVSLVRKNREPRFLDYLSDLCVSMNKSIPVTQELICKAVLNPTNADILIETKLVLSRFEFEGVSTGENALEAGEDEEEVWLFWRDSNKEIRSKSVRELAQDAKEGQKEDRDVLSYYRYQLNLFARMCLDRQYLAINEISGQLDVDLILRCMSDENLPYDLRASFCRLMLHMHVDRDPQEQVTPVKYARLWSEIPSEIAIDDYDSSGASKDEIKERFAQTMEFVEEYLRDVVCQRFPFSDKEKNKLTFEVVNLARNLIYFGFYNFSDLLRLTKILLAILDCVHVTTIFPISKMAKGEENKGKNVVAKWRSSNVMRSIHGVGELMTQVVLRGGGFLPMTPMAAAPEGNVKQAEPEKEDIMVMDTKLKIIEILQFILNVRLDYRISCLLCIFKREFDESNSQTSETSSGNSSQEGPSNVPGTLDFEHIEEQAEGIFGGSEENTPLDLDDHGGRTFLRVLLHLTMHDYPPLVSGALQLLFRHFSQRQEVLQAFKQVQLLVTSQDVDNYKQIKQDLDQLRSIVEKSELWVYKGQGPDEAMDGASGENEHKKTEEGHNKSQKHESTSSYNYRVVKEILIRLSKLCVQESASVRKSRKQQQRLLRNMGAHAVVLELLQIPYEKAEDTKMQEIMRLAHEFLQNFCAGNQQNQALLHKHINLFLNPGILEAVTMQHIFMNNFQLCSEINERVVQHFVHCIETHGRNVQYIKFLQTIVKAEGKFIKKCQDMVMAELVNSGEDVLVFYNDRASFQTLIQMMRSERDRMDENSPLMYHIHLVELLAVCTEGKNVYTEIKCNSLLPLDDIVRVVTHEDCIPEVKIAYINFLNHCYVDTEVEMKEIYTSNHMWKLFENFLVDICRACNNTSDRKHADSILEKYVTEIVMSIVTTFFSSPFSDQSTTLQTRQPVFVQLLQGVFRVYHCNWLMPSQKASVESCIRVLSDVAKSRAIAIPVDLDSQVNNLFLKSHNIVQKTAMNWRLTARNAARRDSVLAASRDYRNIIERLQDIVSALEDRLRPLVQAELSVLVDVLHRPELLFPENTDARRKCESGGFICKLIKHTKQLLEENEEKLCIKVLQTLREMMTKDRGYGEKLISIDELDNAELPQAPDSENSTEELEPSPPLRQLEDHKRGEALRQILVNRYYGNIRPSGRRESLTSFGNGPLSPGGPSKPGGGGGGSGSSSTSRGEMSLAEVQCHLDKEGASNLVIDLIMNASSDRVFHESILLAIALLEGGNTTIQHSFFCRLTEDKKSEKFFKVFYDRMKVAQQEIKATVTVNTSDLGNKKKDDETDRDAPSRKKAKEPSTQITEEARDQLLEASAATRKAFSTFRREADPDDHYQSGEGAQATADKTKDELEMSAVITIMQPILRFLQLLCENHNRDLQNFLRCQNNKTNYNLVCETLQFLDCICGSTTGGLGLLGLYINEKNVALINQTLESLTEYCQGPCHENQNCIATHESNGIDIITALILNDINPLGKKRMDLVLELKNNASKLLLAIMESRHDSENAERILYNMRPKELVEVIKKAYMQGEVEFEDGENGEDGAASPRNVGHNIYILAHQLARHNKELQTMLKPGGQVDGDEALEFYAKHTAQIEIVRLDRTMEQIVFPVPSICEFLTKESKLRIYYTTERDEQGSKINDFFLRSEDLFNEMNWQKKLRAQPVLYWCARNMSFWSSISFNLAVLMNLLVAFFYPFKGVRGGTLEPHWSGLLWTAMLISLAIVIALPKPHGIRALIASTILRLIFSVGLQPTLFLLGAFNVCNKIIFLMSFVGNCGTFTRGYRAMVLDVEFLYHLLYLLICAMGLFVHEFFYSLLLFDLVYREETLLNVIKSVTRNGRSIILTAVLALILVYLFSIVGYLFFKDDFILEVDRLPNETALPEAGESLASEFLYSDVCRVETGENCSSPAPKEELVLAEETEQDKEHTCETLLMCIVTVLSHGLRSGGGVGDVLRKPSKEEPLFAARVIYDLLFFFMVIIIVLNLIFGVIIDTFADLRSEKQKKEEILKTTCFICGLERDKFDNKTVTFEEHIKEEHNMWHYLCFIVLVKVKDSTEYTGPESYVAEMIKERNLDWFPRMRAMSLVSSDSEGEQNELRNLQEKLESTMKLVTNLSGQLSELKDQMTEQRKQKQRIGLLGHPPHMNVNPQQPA
Outline: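 Canine cerebellar microsomes fused into PE:PS (3:1) bilayers in decane. Cytosolic side: 500 μM Na-ATP, 500 μM EGTA, 110 mM Tris, 250 mM HEPES, pH 7.35, with CaCl2 to set free Ca, verified by BTC fluorescence. Luminal side: 53 mM Ba(OH)2 as carrier, 250 mM HEPES. InsP3 added to start activity. Held at 0 mV; filtered 1 kHz, digitized 5 kHz; open-time histograms compiled.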

[4] = biological target: InsP3-gated Ca channel tetrameric complex; test: Mathematical model of the tetrameric InsP3-gated channel complex; conditions: read-out: Model dissociation constant, InsP3 low affinity site (J); 22°C
Outline: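 Tetramer model: each subunit has a medium-affinity InsP3 site, a low-affinity InsP3 site and a Ca site, giving 125 states. Assumes mass-action binding, diffusion-limited on-rates and identical subunits, solved at equilibrium. Low-affinity occupancy defines the active state, with open/closed transitions. Unknown parameters found by quasi-Newton iterative fitting to single-channel open probability and Ca-dependent binding data at 22°C; open-time histograms add constraints.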

[5] = biological target: T2, type 1 InsP3-gated Ca channel; conditions: cited from earlier work
[6] = tested on: cerebellar Purkinje cells; conditions: flash photolysis; ref Khodakhah and Ogden, 1995; cited from earlier work
intracellular Ca = conditions: 100 μM; ref Wakui et al., 1989; Petersen et al., 1991; cited from earlier work

Structure (SMILES): [Ba+2] [barium]
Effect on Ca-dependent inhibition of InsP3 binding ([1]; 100 μM free barium, data not shown): did not alter

Structure (SMILES): O=P(O)(O)OC1[C@H](O)[C@H](OP(=O)(O)O)C(OP(=O)(O)O)[C@H](OP(=O)(O)O)[C@H]1O (stereo partly shown) [1,3,4,5-InsP4]
Specificity of low affinity site for 1,4,5-InsP3 versus 1,3,4,5-InsP4 [2]: low level of specificity

Q10 of temperature-dependent change in InsP3 binding affinity ([1]; 0° vs 22°C, cerebellar membranes): 2.3 | Difference between medium and low affinity site dissociation constants ([1]; 22°C (0.3 vs ∼10 μM)): 30 × | Difference in dissociation constants between medium and low affinity sites ([1]; 37°C (1 vs. 10 μM), predicted): 10 fold | Kd ([1]; read-out: Kd for InsP3 binding at high Ca, 22°C, 50 μM free Ca): 1780 nM | Kd ([1]; read-out: Kd of InsP3 binding, medium affinity site, 22°C): 312 nM | Channel open time constant, fast component ([3]; 0.01 μM Ca, 2 μM InsP3): 1.8 ms | Channel open time constant, slow component ([3]; 0.01 μM Ca, 2 μM InsP3): 9.3 ms | Channel open time constant, fast component ([3]; 0.1 μM Ca): 0.6 ms | Channel open time constant, slow component ([3]; 0.1 μM Ca): 4.7 ms | Kd [4]: 10000 nM
Structure (SMILES): O=P(O)(O)O[C@@H]1[C@H](O)[C@H](O)[C@@H](OP(=O)(O)O)[C@H](OP(=O)(O)O)[C@H]1O [InsP3, inositol 1,4,5-trisphosphate]
Effect of high InsP3 on Ca-dependent inhibition of channel activity ([5]; 180 μM InsP3, ref Kaftan et al., 1997): overcame the Ca-dependent inhibition of channel activity | Hill coefficient from single channel activity determinations ([5]; ref Watras et al., 1991): 1.0 | Intracellular InsP3 needed to induce Ca release [6]: at least 9 μM | Effect on intracellular Ca (intracellular Ca): sustained elevation of intracellular Ca

Hill coefficient of Ca-dependent inhibition of InsP3 binding ([1]; 0°C): 1.5 | Ca-dependent increase in Kd of InsP3 binding ([1]; 0°C, Ca 0.0004 to 10 μM, medium affinity site): ~3.5 fold | Decrease of InsP3 binding by Ca ([1]; 0°C, Ca increased from 0 to 100 μM, 10 nM InsP3): 66% | Hill coefficient of Ca-dependent inhibition of InsP3 binding ([1]; 22°C): 2.8 | Reduction of InsP3 binding by Ca ([1]; 22°C, 170 nM InsP3, Ca 0.1 to 10 μM): 55%
Structure (SMILES): [Ca+2] [Ca, calcium]
Effect of Ca on maximal number of InsP3 binding sites ([1]; 0° and 22°C): did not influence the maximal number of binding sites; also recorded: no evidence for an effect | Inhibition of channel activity by Ca ([5]; 5 μM Ca, 2 μM InsP3, ref Bezprozvanny et al., 1991): near complete inhibition

Structure (SMILES): O=C(O)CN(CCOCCOCCN(CC(=O)O)CC(=O)O)CC(=O)O [EGTA]
Reversal of Ca-dependent inhibition of InsP3 binding by Ca chelation ([1]; EGTA added after Ca): fully reversible; also recorded: completely reversed; also recorded: completely reversible

Structure (SMILES): O=P(O)(S)O[C@@H]1[C@@H](O)[C@H](OP(O)(O)=S)[C@@H](OP(O)(O)=S)[C@H](O)[C@@H]1O (stereo partly shown) [InsPS3]
Effect on intracellular Ca (intracellular Ca): sustained elevation of intracellular Ca
